Each structure is given as a SMILES string.

Consider one molecule from ChEMBL document CHEMBL3286385, “Novel 1-[4-(Aminosulfonyl)phenyl]-1H-1,2,4-triazole derivatives with remarkable selective COX-2 inhibition: design, synthesis, molecular docking, anti-inflammatory and ulcerogenicity studies” (Eur J Med Chem, 2014).

The test system of series [1] is Rattus norvegicus. In words: Gastric toxicity in rat assessed as ulcer index at 0.28 mmol/kg, po. In kind it is organism-based. The settings on record: in vivo.
Series [2] is described as follows: Selectivity index, ratio of IC50 for ovine COX1 to IC50 for human recombinant COX2. The gist of the method:
(§1)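 Ovine COX-1 or human recombinant COX-2 was preincubated 20 min at room temperature with a range of compound concentrations in 100 mM Tris-HCl pH 8.0, heme and ADHP. Arachidonic acid was then added for 2 min at room temperature, and resorufin fluorescence was read. IC50 came from the dose-response curve (triplicate determinations). Selectivity index = COX-1 IC50/COX-2 IC50.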

Series [3] has as its system Rattus norvegicus. In words: Antiinflammatory activity against albino rat assessed as inhibition of carrageenan-induced paw edema at 0.28 mmol/kg, po administered 30 mins prior to carrageenan challenge measured after 4 hrs relative to control. The class given is functional. In outline:
(§2)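 Adult male albino rats (120–140 g), in groups of four, were fasted 24 h with water allowed. Compounds were given orally as a suspension in 0.5% w/v CMC in water, and controls received CMC alone. After 30 min, 0.1 mL of 1% carrageenan in saline was injected subplantar into the right hind paw and saline into the left. Paw thickness was measured by caliper. % inhibition = [(VR−VL)control − (VR−VL)treated]/(VR−VL)control; one-way ANOVA.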

Series [4] relates to Rattus norvegicus. In words: Antiinflammatory activity against albino rat assessed as inhibition of carrageenan-induced paw edema at 0.28 mmol/kg, po administered 30 mins prior to carrageenan challenge measured after 5 hrs relative to control. In kind it is functional. In outline:
as §2

Series [5] deals with Rattus norvegicus. In words: Antiinflammatory activity against albino rat assessed as inhibition of carrageenan-induced paw edema at 0.28 mmol/kg, po administered 30 mins prior to carrageenan challenge measured after 3 hrs relative to control. In kind it is functional. The gist of the method: as §2
(The carrageenan paw model is a standard test of acute inflammation.)

Series [6] relates to Rattus norvegicus. In words: Antiinflammatory activity against albino rat assessed as inhibition of carrageenan-induced paw edema at 0.28 mmol/kg, po administered 30 mins prior to carrageenan challenge measured after 1 hr relative to control. In kind it is functional. The gist of the method:
as §2

In series [7] the test system is Rattus norvegicus. The series can be described thus: Antiinflammatory activity against albino rat assessed as inhibition of carrageenan-induced paw edema at 0.28 mmol/kg, po administered 30 mins prior to carrageenan challenge measured after 3 hrs relative to celecoxib. Further details: scale not given: the % may be the effect or the level left. The class given is functional.

In series [8] the target is T1, Prostaglandin G/H synthase 2 (Homo sapiens, UniProt P35354).
T1 sequence (P35354 whole entry): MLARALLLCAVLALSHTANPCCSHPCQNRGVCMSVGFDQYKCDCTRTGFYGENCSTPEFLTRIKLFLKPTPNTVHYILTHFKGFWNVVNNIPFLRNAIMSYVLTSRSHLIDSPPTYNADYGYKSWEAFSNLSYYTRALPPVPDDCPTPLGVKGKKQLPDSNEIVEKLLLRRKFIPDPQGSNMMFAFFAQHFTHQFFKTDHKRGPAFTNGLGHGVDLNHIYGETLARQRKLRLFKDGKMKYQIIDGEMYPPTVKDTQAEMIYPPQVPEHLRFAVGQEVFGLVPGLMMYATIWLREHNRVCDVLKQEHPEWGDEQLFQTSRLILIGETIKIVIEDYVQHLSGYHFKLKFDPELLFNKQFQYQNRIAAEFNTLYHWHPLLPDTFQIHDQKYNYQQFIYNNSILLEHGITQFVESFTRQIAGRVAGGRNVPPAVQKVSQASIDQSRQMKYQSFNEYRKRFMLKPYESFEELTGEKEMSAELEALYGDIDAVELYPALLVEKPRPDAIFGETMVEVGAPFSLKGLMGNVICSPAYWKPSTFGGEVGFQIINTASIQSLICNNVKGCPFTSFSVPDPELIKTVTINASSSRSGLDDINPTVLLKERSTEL
The series can be described thus: Inhibition of human recombinant COX2 using ADHP as substrate after 20 mins by fluorescence assay. The gist of the method: as §1

Series [9] deals with Rattus norvegicus. The series can be described thus: Antiinflammatory activity against albino rat assessed as inhibition of carrageenan-induced paw edema at 0.28 mmol/kg, po administered 30 mins prior to carrageenan challenge measured after 2 hrs relative to control. In kind it is functional. The gist of the method: as §2
Series [10] concerns the target T2, Prostaglandin G/H synthase 1 (Ovis aries, UniProt P05979).
T2 sequence (P05979 whole entry): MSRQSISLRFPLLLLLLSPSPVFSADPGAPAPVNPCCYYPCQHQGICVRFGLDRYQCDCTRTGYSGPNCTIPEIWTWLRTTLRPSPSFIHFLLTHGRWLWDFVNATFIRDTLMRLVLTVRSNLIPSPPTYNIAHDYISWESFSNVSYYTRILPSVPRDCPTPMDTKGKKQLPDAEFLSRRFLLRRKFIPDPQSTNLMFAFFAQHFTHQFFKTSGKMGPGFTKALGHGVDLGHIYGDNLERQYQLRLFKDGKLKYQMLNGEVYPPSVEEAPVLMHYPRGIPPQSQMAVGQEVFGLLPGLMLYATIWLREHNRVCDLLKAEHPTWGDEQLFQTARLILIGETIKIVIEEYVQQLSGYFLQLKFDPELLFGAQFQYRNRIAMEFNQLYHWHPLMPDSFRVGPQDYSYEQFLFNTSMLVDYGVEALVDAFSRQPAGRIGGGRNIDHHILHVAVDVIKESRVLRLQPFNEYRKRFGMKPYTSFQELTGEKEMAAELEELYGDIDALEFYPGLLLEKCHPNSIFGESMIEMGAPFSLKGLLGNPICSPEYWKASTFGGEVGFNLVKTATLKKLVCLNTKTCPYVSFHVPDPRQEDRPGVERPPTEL
In words: Inhibition of ovine COX1 using ADHP as substrate after 20 mins by fluorescence assay. The gist of the method: as §1

The subject of series [11] is Rattus norvegicus. In words: Antiinflammatory activity against albino rat assessed as inhibition of carrageenan-induced paw edema at 0.28 mmol/kg, po administered 30 mins prior to carrageenan challenge measured after 3 hrs relative to indomethacin. Set-up: scale not given: the % may be the effect or the level left. The class given is functional.

Consider `NS(=O)(=O)c1ccc(-n2nc(C(=O)Nc3nc4ccccc4s3)nc2-c2ccccc2)cc1`, for which, in the series with Rattus norvegicus [1], the UI amounted to 1. For the same molecule, the Ratio IC50 in [2] came to 2100. The inhibition in vivo at 280 µmol/kg with Rattus norvegicus [3] stood at 44%; with Rattus norvegicus [4], 38%; in the series with Rattus norvegicus [5] it was 54%; in the series with Rattus norvegicus [6] it was 20%; in the series with Rattus norvegicus [9], 32%. Besides, the Activity in the series with Rattus norvegicus [7] is listed as 78%; in the series on Rattus norvegicus [11], 68%. Besides, the half-inhibitory concentration (IC50) came out at 0.38 µM in [8] and 798 µM in [10].

In general, inhibition in vivo refers to the percentage by which the read-out fell short of the control. For orientation: IC50 means the concentration needed to halve the response being measured.
